The source of these data is ChEMBL document CHEMBL4513216, “Probing the Open Global Health Chemical Diversity Library for Multistage-Active Starting Points for Next-Generation Antimalarials” (ACS Infect Dis, 2020).

This data set can be described thus: Toxicity liver stage against HepG2, at 10uM. In kind it is cell-based. Further details: test concentration 10 uM, cell line HepG2-A16-CD81EGFP. As to conditions: human, HepG2-A16-CD81EGFP cells; read-out: INHIBITION
Summed up: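 Uninfected HepG2-A16-CD81EGFP cells, 3 × 10^3 per well, 1536-well, plated on prespotted compound at 10 μM final, parasite-free screening media added to match infected plates; puromycin 10 μM positive, DMSO 0.5% negative; run in parallel with 48 h PbLuc assay at 37 °C, 5% CO2; viability by CellTiter-Glo luminescence, normalized to controls.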
On to `Fc1ccc(C2CCCN2Cc2nc(Cc3ccccc3F)no2)cc1` (configuration not stated), for which the cytotoxicity at 10 µM was -18.2%.
As for `O=C1N(Cc2ccccn2)C[C@H]2CN(S(=O)(=O)c3ccccc3)CCN12`, the cytotoxicity at 10 µM turned out to be 4.97%.
With `CN1CCC(N2CCOC[C@H](OCC(=O)N(C)C)C2)CC1`, the cytotoxicity at 10 µM is 1.44%.
On to `O=S1(=O)N(c2ccccc2)C[C@@H](O)[C@]12CCNC2`, for which the cytotoxicity at 10 µM came out at 2.63%.
Turning to `CC(=O)N1CC(C(=O)Nc2cccc(OC(F)F)c2)C1`, the cytotoxicity at 10 µM came out at 1.22%.
The same measure for `COc1ccc(CCC(=O)NCCN2CCC(c3cccs3)CC2)cc1`: 4.59%; for `CN(C)C(=O)CNC(=O)c1ccc2ccc(N(C)CC3CC3)n2c1`: 1.11%; for `COCC(=O)NCC1Cn2nnc(-c3ccoc3)c2CO1` (configuration not stated): 17%.
The same measure for `CCN1CC2(CC1=O)CN(C(C)=O)CCN(S(C)(=O)=O)C2` (configuration not stated): 0.38%; for `Cc1cnc(N2CCC3(CCC(C(=O)NC(C)C)OC3)CC2)nc1` (configuration not stated): 0.903%; for `O=C(C1CCCO1)N1CCC2(CC1)CNCCO2` (configuration not stated): -7.06%.
Take `CNc1nc2c(s1)C(c1cccc(Cl)c1Cl)CC(=O)N2` (configuration not stated): the cytotoxicity at 10 µM was found to be 5.97%.
For the molecule `Cc1oc(-c2nc(C#N)c(NC3CC3)o2)cc1S(=O)(=O)N1CCCC1`, the cytotoxicity at 10 µM is -9.95%.
On to `Cc1c(Br)c(C(F)F)nn1C(C)C(=O)O` (configuration not stated), for which the cytotoxicity at 10 µM was 4.51%.
The same measure for `CCn1c(NCC2CCCO2)nc2c(C)nn(C)c2c1=O` (configuration not stated): -3.09%; for `CCn1c(SCC(N)=O)nnc1-c1csc2c1CCCC2`: 16%.
With `COC(=O)c1cc(C2CC2)nc2c(C#N)cnn12`, the cytotoxicity at 10 µM came out at 14%.
The figure for `CC(=O)NCC(=O)N1CCCC1c1ccc(CN2CCOCC2)cn1` (configuration not stated) is -2.3%.
Consider `Cc1nnc(C2CCN(c3ncccn3)CC2)o1`, for which the cytotoxicity at 10 µM came out at 10.8%.
The figure for `Cc1cc(C)nc(N2CC=C[C@H]2C(=O)NCc2ccc3c(c2)OCO3)n1` is 0.711%.
The same measure for `Cc1noc(C)c1CCC(=O)N1CCOCC1CCc1cnccn1` (configuration not stated): -3.37%; for `CC(=O)N1CCC(c2cccc(-c3cccc(C(=O)O)c3)n2)CC1`: -0.0353%; for `c1ccc(CCN2CCCC2c2ccnc(Nc3cnccn3)n2)cc1` (configuration not stated): -3.65%.
Take `CNC(=O)c1cn[nH]c1C1CCN(Cc2cn(C)nc2C)C1` (configuration not stated): the cytotoxicity at 10 µM was -24.3%.
Turning to `CO[C@H]1CN(Cc2ccc(F)cc2)CC[C@@]12CCCO2`, the cytotoxicity at 10 µM was -24.5%.
The figure for `Cn1nccc1CCC(=O)N1CCCC(c2cnccn2)C1` (configuration not stated) is -22.7%; for `O=S(=O)(c1ccc(F)c(F)c1)N1CCCC(c2nccs2)C1` (configuration not stated) it is -0.523%.
The figure for `CN(C)C(=O)c1cc(-c2ccc(S(C)(=O)=O)cc2)c2cnn(C)c2n1` is 3.63%; for `COc1ccc(C(=O)Nc2nncs2)cn1` it is -11.9%; for `Cc1ccc(S(=O)(=O)N(C)Cc2cnccn2)cc1N(C)C` it is 12%.
For `COc1cccc(CNC2CCCOc3cc(C)ccc32)n1` (configuration not stated), the cytotoxicity at 10 µM was 8.53%.
The figure for `CC1CCC(NS(=O)(=O)CC(=O)NCC2CCC2)CC1` (configuration not stated) is -3.17%.
`CCOC(=O)c1nnc2ccccc2c1N1CCN(CC)CC1`: the cytotoxicity at 10 µM was -2.27%.
`O=C(CN1CCOC(Cn2cccn2)C1)NC1CCN(C2CC2)CC1` (configuration not stated): the cytotoxicity at 10 µM is 1.1%.
The same measure for `Cc1ccc(-c2nc(CCNC(=O)C3CC(=O)N(C)C3)cs2)cc1` (configuration not stated): -5.54%; for `CCCC(C(=O)NCCc1nc(C)cs1)N(C)C` (configuration not stated): -4.17%.
Regarding `O=C(Nc1cccc(C(F)F)c1)N[C@@H]1C=C[C@H](CO)C1`, the cytotoxicity at 10 µM was -4.81%.
With `CN(C)C(CNC(=O)c1nc(N2CCCC2)ncc1Cl)c1ccco1` (configuration not stated), the cytotoxicity at 10 µM came out at 5.92%.
The same measure for `Cc1cc(NCC2(O)CCOCC2)c2ccccc2n1`: -13.3%; for `CCC(CC)NC(=O)CN1CCSCC1`: -8.98%.
For `CC(=O)Nc1cccc(C(C)NCC2CCS(=O)(=O)CC2)c1` (configuration not stated), the cytotoxicity at 10 µM is 0.224%.
Turning to `CC(C)(C)NC(=O)CNC(=O)Nc1cc(-c2ccccc2)ns1`, the cytotoxicity at 10 µM was 16.6%.
On to `Cn1cc(CNCCc2cccnc2)c(-c2cccnc2)n1`, for which the cytotoxicity at 10 µM worked out at 9.37%.
Take `Cc1cc(S(=O)(=O)N(CCO)C2CC2)ccc1F`: the cytotoxicity at 10 µM was found to be 0.866%.
On to `CSCC(C)(O)CNc1ncccc1C(F)(F)F` (configuration not stated), for which the cytotoxicity at 10 µM was found to be 13.7%.
In the case of `CC1CN(Cc2ccccc2)CCCN1CCS(C)(=O)=O` (configuration not stated), the cytotoxicity at 10 µM is -1.4%.
The figure for `O=C(CCCNC(=O)NCC1CCCO1)Nc1ccc(Cl)cc1` (configuration not stated) is -4.52%.
With `COc1ccc(C(C)(C)C(=O)NCc2n[nH]c(=O)[nH]2)cc1`, the cytotoxicity at 10 µM stood at 1.07%.
Turning to `C=C(C)CN(Cc1cccc(O)c1)C1CCC(O)CC1` (configuration not stated), the cytotoxicity at 10 µM was determined as 17.3%.
For `CC(c1nc(C(C)(C)C)no1)N1CCN(CC(=O)N2CCOCC2)CC1` (configuration not stated), the cytotoxicity at 10 µM was -2.67%.
Regarding `O=C(c1n[nH]c2c1CCC2)N1CCCC1c1nc(-c2ccccn2)no1` (configuration not stated), the cytotoxicity at 10 µM is -1.82%.
Take `Cc1cnccc1N1CCCN(C(=O)CCc2n[nH]c(C)c2C)CC1`: the cytotoxicity at 10 µM was -3.79%.
`CSCCc1nc(-c2ccc3c(c2)OCO3)n(C)n1`: the cytotoxicity at 10 µM was 1.6%.
For `O=C(CN1CCN(c2ncnc3c2CCNCC3)CC1)N1CCCCC1`, the cytotoxicity at 10 µM came to 6.63%.
For the molecule `OC[C@@H]1CCCN1c1ccc(-c2nc(COc3ccccc3)no2)cn1`, the cytotoxicity at 10 µM was -8.42%.
The same measure for `c1ccc(Cc2noc(-c3ccc(NCC4CCCCO4)nc3)n2)cc1` (configuration not stated): 3%; for `COCC(=O)N1CCN(S(=O)(=O)c2ccccc2)[C@H]2CS(=O)(=O)C[C@H]21`: 4.84%; for `CCN(CCO)Cc1cn(-c2cccc(F)c2)nc1-c1ccc(C)o1`: 8.32%.
Regarding `Cc1nc(CC(=O)N2CCCC(N(C)Cc3ccccc3)C2)cs1` (configuration not stated), the cytotoxicity at 10 µM came to 9.38%.
Regarding `OC1(CN2CCCC2)CCCN(Cc2c[nH]c(CC3CCCC3)n2)C1` (configuration not stated), the cytotoxicity at 10 µM was -9.09%.
In the case of `Cc1nccn1-c1ccc(N2CCC(NC(C)C(C)C)CC2)cc1` (configuration not stated), the cytotoxicity at 10 µM was -7.33%.
For `O=C(C1CCCCO1)N1CCc2ncnc(NCCO)c2CC1` (configuration not stated), the cytotoxicity at 10 µM worked out at 7.94%.
With `Cc1nnc(N2CC[C@@]3(O)CCNC[C@H]3C2)c2ccccc12`, the cytotoxicity at 10 µM was determined as 2.61%.
As for `CC(C)n1cnnc1CN(C)C(=O)Cn1ccc2ccccc2c1=O`, the cytotoxicity at 10 µM was determined as 3.1%.
As for `COCCNc1cc(-c2ccccc2CCN)c2cc[nH]c2n1`, the cytotoxicity at 10 µM amounted to 2.13%.
Regarding `CC(C)C(=O)NCC(=O)NCC1CCN(c2cnn(C)c(=O)c2)CC1`, the cytotoxicity at 10 µM was 3.47%.
Take `COCCNC(=O)c1cc(COc2cncc(Cl)c2)on1`: the cytotoxicity at 10 µM was 0.141%.
Turning to `CCc1[nH]c2c(CNC(=O)C3CNC(=O)C3)cc(C)cc2c1C` (configuration not stated), the cytotoxicity at 10 µM turned out to be 2.75%.
As for `O=C(O)c1cnc(N2CCC(c3nccn3CC3CC3)CC2)c(Cl)c1`, the cytotoxicity at 10 µM is -9.98%.
`COc1ccc2c(c1)C(C(=O)NCCCN1CCN(C)CC1)CC(=O)N2` (configuration not stated): the cytotoxicity at 10 µM was 11.2%.
Regarding `CN(C)C[C@H]1C[C@@H](CO)CN(C(=O)c2cc(=O)[nH]c3cc(F)ccc23)C1`, the cytotoxicity at 10 µM is -4.16%.
As for `O=C(c1cc[nH]n1)N1CCc2ncnc(N3CCSCC3)c2CC1`, the cytotoxicity at 10 µM was -3.67%.
For the molecule `CCN1CCCC(C)(C(=O)NCCCc2nc(C)cs2)C1` (configuration not stated), the cytotoxicity at 10 µM was found to be 1.54%.
Take `Cc1cc(C(=O)N2CCCC(C(=O)c3nccn3C)C2)c(=O)[nH]c1C` (configuration not stated): the cytotoxicity at 10 µM was determined as 3.15%.
For `CCn1c(CN(C)C)nnc1C1CCN(Cc2cccc(C#N)c2)CC1`, the cytotoxicity at 10 µM came out at 6.5%.
In the case of `CO[C@H]1CN(C(C)C)C[C@@H]1NC(=O)c1cc(-c2ccccc2O)n[nH]1`, the cytotoxicity at 10 µM was -0.247%.
In the case of `Cc1cccc(C(C(=O)N(C)Cc2ccon2)N(C)C)c1` (configuration not stated), the cytotoxicity at 10 µM came to 5.4%.
Take `CN(c1ncccc1CNC(=O)c1cscn1)C1CCCCC1`: the cytotoxicity at 10 µM is 1.86%.
`CCCc1nc(N2Cc3cnn(Cc4ccc(F)cc4)c3C2)no1`: the cytotoxicity at 10 µM was found to be 17.3%.
Turning to `COCc1nc(C(=O)NS(=O)(=O)c2cc(C)ccc2C)cs1`, the cytotoxicity at 10 µM was -4.04%.
As to `CC1CN(CC(=O)Nc2nncs2)CCN1Cc1nccn1C` (configuration not stated), the cytotoxicity at 10 µM is -11.2%.
The figure for `COCCN1CCN(CCCS(C)(=O)=O)CC1C` (configuration not stated) is -5.5%.
For `CC(=O)N(Cc1noc(C2CC2)n1)C1CCN(Cc2cccnc2)C1` (configuration not stated), the cytotoxicity at 10 µM is -3.36%.
In the case of `Cc1ccc(NC2CCN(C(=O)c3cnc(C)s3)CC2)nn1`, the cytotoxicity at 10 µM came to 2.48%.
With `CCc1nc(C2CCCN2C(=O)c2c[nH]c(C)n2)no1` (configuration not stated), the cytotoxicity at 10 µM is -0.674%.
Take `Cn1nc2c(cc1=O)CN(Cc1nc(-c3cccs3)no1)CC2`: the cytotoxicity at 10 µM was -2.82%.
The same measure for `Cc1nn(C)c(C)c1C1CCCN1CC(=O)NC(C1CC1)C1CC1` (configuration not stated): -5.38%; for `Cc1noc(C)c1CNCC1CCCN1c1cccnn1` (configuration not stated): 3.3%; for `Cc1cnc(-c2nc(C3CCCN(Cc4ccccc4C)C3)no2)cn1` (configuration not stated): -2.33%.
The figure for `COc1cccc(CN2CCCCC2c2n[nH]cc2-c2cc(C)no2)c1` (configuration not stated) is 17.1%.
The same measure for `Cc1ncccc1-c1cc2cccnc2n1CCCNC(=O)C1CC1`: 2.18%; for `NC(=O)C1CN(c2ccc(F)cc2)CCN1` (configuration not stated): -4.98%; for `CN(C)CCO[C@H]1CN(CC2CC2)[C@@H]2CCCO[C@H]12`: -96.3%.
In the case of `CC(C)OCCCN(CC(=O)N1CCNCC1)C(=O)c1cccc(Cl)c1`, the cytotoxicity at 10 µM is 10.3%.
As to `O=C(NC1CCCC1)N1CC[C@H]2[C@H]1CCN2c1nncs1`, the cytotoxicity at 10 µM was -7.73%.
The figure for `c1nc(N2CCc3nc[nH]c3C2)c2cc[nH]c2n1` is -5.71%; for `CC1(C)[C@@H]2CC=C(CN3CCCn4nc(CNS(C)(=O)=O)cc4C3)[C@H]1C2` it is -46%.
